Screening data deposited in PubChem BioAssay by several laboratories.
In the library only some 4.5% were active in any assay of this set; here they are far more common.
NS3 helicase inh: inhibitors of Hepatitis C virus NS3 helicase | AID 1800 | NS3 helicase DNA unwinding, Cy5 molecular beacon fluorescence | actives 0.56% (n = 290,000) | inhibition, % at 10.9 µM;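 active means inhibition above the mean of all tested compounds plus 3 SD, set per campaign, cut at about 35% in these data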;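 further: 0% = DMSO wells and 100% = thioflavine S control wells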
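System: HCV NS3 helicase fragment; control set: DMSO and thioflavine S; technique: Cy5 fluorescence at 0 and 60 min, beacon hairpin quenching; reagent: beacon DNA duplex substrate plus ATP; replicates: singlicate; schedule: 1 h reaction at 25 °C, ATP-initiated; medium: MOPS buffer pH 6.5 with MgCl2, DTT, Tween20, BSA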
CHOP inh: inhibitors of CHOP induction in ER stress response. actives 3.8% (n = 220,000). inhibition, % at 10 µM. CHO-K1 CHOP-promoter luciferase, tunicamycin-induced, 15-18 h;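 active means compounds that reduced the stress-induced luciferase reporter signal by more than about 70% of percent inhibition, limit read from the data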;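 further: 0% = tunicamycin plus vehicle and 100% = wells without tunicamycin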
p97 inhibitor: inhibitors of human p97 ATPase; actives 0.42% (n = 220,000); inhibition, % at 8 µM; recombinant p97 ATPase, Kinase-Glo ATP luminescence, 3 h; in the data active means inhibition above about 15%;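 further: 0% = DMSO vehicle and 100% = wells lacking enzyme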
Target sequence (P55072 whole entry, looked up): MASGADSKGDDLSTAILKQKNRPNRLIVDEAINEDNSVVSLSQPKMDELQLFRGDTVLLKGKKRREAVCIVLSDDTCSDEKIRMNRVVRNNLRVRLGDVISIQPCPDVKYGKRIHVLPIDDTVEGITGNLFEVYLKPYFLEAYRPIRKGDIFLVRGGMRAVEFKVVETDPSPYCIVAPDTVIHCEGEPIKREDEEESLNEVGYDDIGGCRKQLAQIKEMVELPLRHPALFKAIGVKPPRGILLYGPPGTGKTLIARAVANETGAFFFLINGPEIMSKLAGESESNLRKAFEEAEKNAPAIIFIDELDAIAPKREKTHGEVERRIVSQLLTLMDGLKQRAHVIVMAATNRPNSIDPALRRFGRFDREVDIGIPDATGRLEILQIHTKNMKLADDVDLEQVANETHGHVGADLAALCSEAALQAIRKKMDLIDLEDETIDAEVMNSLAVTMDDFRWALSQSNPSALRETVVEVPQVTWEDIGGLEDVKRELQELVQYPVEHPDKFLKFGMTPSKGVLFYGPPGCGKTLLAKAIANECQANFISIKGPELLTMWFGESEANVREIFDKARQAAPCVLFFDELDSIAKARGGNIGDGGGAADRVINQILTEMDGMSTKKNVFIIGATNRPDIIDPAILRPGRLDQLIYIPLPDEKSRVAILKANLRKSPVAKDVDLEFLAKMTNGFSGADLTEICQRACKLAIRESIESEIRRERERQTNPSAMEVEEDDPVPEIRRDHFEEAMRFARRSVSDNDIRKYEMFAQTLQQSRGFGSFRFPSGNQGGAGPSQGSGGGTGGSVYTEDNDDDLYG
XBP1 UPR activ: adaptive UPR (XBP1) activation; CHO-XBP1 luciferase reporter, IRE1-XBP1 UPR activation, luminescence; percent of tunicamycin response, DMSO as zero; activation, % at 20 µM; actives 0.33% (n = 330,000);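 active means versus positive control, 20 µM dose yields 30% or more activation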;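 further: 100% = tunicamycin at 10 µg/mL and 0% = DMSO only wells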
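Material: CHO cell line with stable XBP1 luciferase reporter; schedule: 16-18 h cell attachment at 37 °C, then 6 h compound exposure; signal: glow luminescence from Steady-Glo reagent; medium: serum-containing F12 medium, 10% FBS; benchmarks: tunicamycin 10 µg/mL and vehicle-only wells; read-out: percent activation relative to tunicamycin reference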
PfM18AAP inh: blocks P. falciparum M18 aspartyl aminopeptidase; recombinant PfM18AAP, H-Glu-NHMec fluorogenic cleavage; AID 1822; inhibition, % at 7.35 µM; actives 1.2% (n = 290,000);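 active means inhibition above the campaign mean inhibition over all tested compounds plus 3 SD, cut at about 28% in these data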;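 further: 0% = plate median of test compound wells and 100% = 2 mM ZnCl2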
CHOP UPR activ: activators of apoptotic arm of unfolded protein response (CHOP). CHO-CHOP luciferase reporter, UPR activation, luminescence; percent of tunicamycin response over DMSO baseline. activation, % at 10 µM. actives 0.34% (n = 330,000). AID 449763;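 active means at 10 µM dose, activation of 40% or more, normalized to positive control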;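 further: 100% = tunicamycin at 10 µg/mL and 0% = DMSO alone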
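System: CHO-CHOP luciferase reporter cell line | Buffer or medium: F12 medium containing 10% fetal bovine serum | Doses: One dose, 10 µM in 0.5% DMSO | Times: 6 h compound exposure at 37 °C after overnight seeding | Signal: Luciferase luminescence | Read-out: % activation vs tunicamycin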
p97 inh conf: human p97 ATPase inhibition, confirmation; AID 1517; inhibition, % at 8 µM; recombinant p97 ATPase, Kinase-Glo ATP luminescence; actives 44% (n = 760); shares compounds with p97 inhibitor;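 active means percent inhibition of p97 ATPase above a set limit, the primary screen's mean plus 3 SD, cut at about 15% in these data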;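 further: 0% = DMSO wells and 100% = wells lacking p97 protein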
* hit, by the source's call; / = no result shown.

SMILES	NS3 helicase inh	CHOP inh	p97 inhibitor	XBP1 UPR activ	PfM18AAP inh	CHOP UPR activ	p97 inh conf
O=C(Cc1ccc(F)cc1)Nc1nccs1	-1	/	/	-1	-2	2	/
Oc1ccc(-c2csc(-c3c[nH]c4ccccc34)n2)c(O)c1	-12	23	19*	9	0	5	22*
Cc1cccc(NC(=O)COC(=O)c2ccccc2SCC(=O)N2CCCC2)c1	1	/	/	-4	2	2	/
COc1cccc(N2CCN(C(=O)CN(c3cc(C)cc(C)c3)S(=O)(=O)c3c(C)noc3C)CC2)c1	-30	/	/	-8	0	-1	/
COc1ccc(NC(=S)Nc2ccccc2)c(OC)c1	-2	-29	3	-1	-6	6	/
CN1C2CC(OC(=O)[C@H](CO)c3ccccc3)CC1C1OC12 (some centres not stated)	/	24	/	/	/	/	/
COCCOC(=O)C(CC(=O)O)NCc1ccco1 (configuration not stated)	24	6	16*	-1	0	-3	2
C[C@H](NC(=O)c1ccco1)C(=O)OCC(=O)N1CC(=O)Nc2ccccc21	/	/	/	-1	/	1	/
CCOc1ccc(NC(=O)c2ccc(NC(=S)NC3CCCCC3)cc2)cc1	-15	55	15*	0	4	0	9
Cc1ccccc1CN1C2=NCCCN2c2ccccc21	4	-15	15*	4	0	3	1
O=C(NCCN1CCCCC1)/C(=C/c1ccco1)NC(=O)c1ccccc1	0	/	/	-3	4	1	/
CC(=O)c1ccc(NC(=O)c2sc3nc(C)c(C)c(C)c3c2N)cc1	5	/	/	-5	7	1	/
O=C(/C=C/c1ccco1)NC(=S)Nc1nc(-c2ccc3ccccc3c2)cs1	8	-49	8	13	4	0	/
CSCCC(C(=O)OC1CCOC1=O)N1C(=O)c2ccccc2C1=O (configuration not stated)	0	-8	3	-2	-5	1	/
O=S(=O)(c1ccc2oc(=S)[nH]c2c1)N1CCCCC1	9	2	21*	-3	4	0	4
CCOC(=O)C1Cc2ccccc2CN1 (configuration not stated)	4	41	15*	-4	-1	1	6
O=C(CNC(=O)COc1ccccc1)NCc1cccnc1	15	/	/	-9	-4	2	/
O=C(NCc1ccco1)c1sc(=S)n2c1[nH]c(=O)c1ccccc12	19	-26	15*	-3	8	1	25*
Cc1[nH]c2ccccc2c1/C=N/NC(=O)c1ccccc1	-11	/	/	10	-1	1	/
CCc1cc(-c2nc(N)ncc2-c2csc(C)n2)c(O)cc1OC	-4	6	2	7	-3	4	/
COc1cccc(Nc2nc(N)nc(CCl)n2)c1	-5	-49	18*	0	-11	9	17*
CC(C)=CCC1=C(OCC(=O)O)C(=O)c2ccccc2C1=O	5	-34	32*	1	15	1	29*
COc1ccc(CNC(=O)CN(c2ccc(OC)cc2)S(=O)(=O)c2c(C)[nH]c(=O)[nH]c2=O)cc1	8	/	/	-3	-3	-1	/
CCOC(=O)c1ccccc1NC(=O)CSC(C)C(=O)Nc1cc(C)on1 (configuration not stated)	/	/	/	0	/	0	/
Cc1cc(OC(=O)c2ccc(S(=O)(=O)N3CCCCC3)cc2)c([N+](=O)[O-])c(=O)[nH]1	6	-13	15*	2	10	-2	4
SMILES	NS3 helicase inh	CHOP inh	p97 inhibitor	XBP1 UPR activ	PfM18AAP inh	CHOP UPR activ	p97 inh conf
CCOc1ccc(Oc2nc(N(CC)CC)nc(N3CCOCC3)n2)nn1	4	-4	-1	0	2	-3	/
COc1ccc(OC)c(Nc2nc(N)nc(CCl)n2)c1	-11	-22	25*	-3	3	22	25*
Cc1ccc(C(=O)NCc2nnc(SCC(=O)Nc3sc4c(c3C#N)CCCC4)n2C)cc1	-1	67	-2	-3	8	1	/
O=C(Nc1cc(Cl)ccn1)C1(c2ccccc2)CC1(Cl)Cl (configuration not stated)	-2	19	17*	0	-5	0	25*
Cc1cc(=O)[nH]c2ccc(Cl)cc12	1	9	16*	1	-10	2	3
COc1ccc(CNc2nc3ccccc3s2)cc1OC	-6	/	/	0	2	5	/
Nc1ncnc2oc(-c3ccco3)c(-c3ccco3)c12	22	55	17*	-1	17	1	13
CCc1ccc(C2=Nn3c(nnc3-c3cccs3)SC2)cc1	-8	57	19*	1	-4	2	4
O=C(Nc1cccc(NC(=O)c2ccco2)c1)c1ccc2c(c1)OCCO2	-1	-7	17*	5	6	0	5
CC(=O)c1ccccc1NS(=O)(=O)c1cccc2nsnc12	-1	/	/	1	-8	0	/
O=C(Nc1ccccc1)C1CCCN1S(=O)(=O)c1ccc(Br)cc1 (configuration not stated)	-6	/	/	-3	2	-1	/
CCN(CC)CCCNC(=O)CN1N=C(c2ccc(OC)cc2)CCC1=O	7	/	/	-3	4	0	/
CCOC(=O)c1cnc(-n2nc(C)cc2C)nc1Nc1cccc(C(=O)O)c1	-1	31	4	1	0	-4	/
COc1ccc(N2CC(O)=C(c3nc(-c4ccccc4)cs3)C2=N)cc1	-3	39	2	-3	-2	0	/
NC1=NC2(CCCCC2)N(c2cccc(Cl)c2)C(N)=N1	6	-4	25*	2	0	2	2
O=[N+]([O-])c1c(-c2cn[nH]c2)n[nH]c1-c1cn[nH]c1	1	-4	25*	-1	11	2	36*
C[C@H](NC(=O)C1CCN(S(=O)(=O)c2ccccc2)CC1)C(=O)NCc1ccco1	1	/	/	-5	-7	2	/
Cc1cc(N/N=C/c2ccc(O)cc2O)nc(N2CCOCC2)n1	-3	-10	15*	5	24	3	17*
N=c1c2c3c(sc2ncn1Nc1ccccc1)CCC3	1	-2	6	4	5	0	/
